This is an account of results in ChEMBL document CHEMBL1121799, “Beta-adrenoceptor stimulant properties of amidoalkylamino-substituted 1-aryl-2-ethanols and 1-(aryloxy)-2-propanols” (1981).

The species named for assay [1] is Canis familiaris. The experiment in a line: Selectivity is expressed as the ratio of ED50 on hind limb perfusion pressure to the ED50 on heart rate. In kind it is functional, Canis lupus familiaris. The gist of the method:
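Cardioselectivity is the ratio of ED50 for HLPP to ED50 for HR. Both come from cumulative iv dose-response curves in pentobarbital-anesthetized dogs with a pump-perfused hind limb and a cardiotachometer reading HR.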

For assay [2], the system named is Canis familiaris. Kind of assay: Effective dose required for the maximum heart rate in anesthetized dogs. The class given is functional. Particulars: Canis lupus familiaris. The procedure, abridged:
(§1)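 Anesthetized dogs on pentobarbital (20 mg/kg iv, then 2 mg/kg iv every 30 min), ventilated with 40% O2 in air. Left hind limb pump-perfused from the abdominal aorta, heparin 500 IU/kg iv. HR from a lead II ECG-driven cardiotachometer. Arterial pCO2 held at 34-42 mmHg and pH 7.35-7.43. Cumulative iv doses in saline. ED50 taken from dose-response curves of peak HR or HLPP change.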

Assay [3] concerns Canis familiaris. The experiment in a line: Effective dose required for the maximum hind limb perfusion pressure(HLPP) in anesthetized dogs. In kind it is functional. Particulars: Canis lupus familiaris, Hindlimb. The procedure, abridged:
as §1

For assay [4], the species on record is Canis familiaris. Kind of assay: Intrinsic sympathomimetic activity (ISA), calculated as the percent of maximum change in hind limb perfusion pressure (HLPP). The class given is functional, Canis lupus familiaris, Hindlimb. The gist of the method:
(§2)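 Same anesthetized, ventilated dog preparation with a pump-perfused left hind limb. An isoproterenol curve was run first. About 45 min later, once HR and HLPP had returned to control, cumulative iv doses of test compound in saline were given. ISA is the maximum HR or HLPP change produced by the compound, expressed as a percentage of the isoproterenol maximum.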

The species named for assay [5] is Canis familiaris. Kind of assay: Intrinsic sympathomimetic activity (ISA, calculated as the percent of maximum change in heart rate (HR). The class given is functional, Canis lupus familiaris. The gist of the method: as §2

Molecules are shown by their SMILES. Some results are limits rather than exact numbers.

For orientation: ED50 means the midpoint of the dose-response relation. A low value points to greater potency. As to `O=C(Cc1ccccc1)NCCNCC(O)COc1ccc(O)cc1.O=C(O)C(=O)O` (stereo not given), in the assay filed under Canis familiaris [1], the Selectivity is recorded as 3.3. In addition, the ED50 in the assay with Canis familiaris [2] was found to be 0.027 µmol/kg; with Canis familiaris [3], 0.09 µmol/kg. Further, the ISA in the assay filed under Canis familiaris [4] and in the assay filed under Canis familiaris [5] was 40% in each case.
As for `CC(C)C(=O)NCCNCC(O)COc1cccc(O)c1.O=C(O)C(=O)O` (stereo not given), the Selectivity in the assay listed under Canis familiaris [1] is on record as 1.2. Also, the values for the ED50 in the assay with Canis familiaris [2] and with Canis familiaris [3] were 0.209 µmol/kg and 0.26 µmol/kg, respectively. For the same molecule, the ISA in the assay listed under Canis familiaris [4] is listed as 33%; in the assay listed under Canis familiaris [5], 25%.
With `CCN(CC)C(=O)NCCNCC(O)COc1ccc(O)cc1.O=C(O)C(=O)O` (stereo not given), in the assay listed under Canis familiaris [1], the Selectivity is given as 10. The ED50 in the assay with Canis familiaris [2] came out at 0.037 µmol/kg; with Canis familiaris [3], 0.036 µmol/kg. The ISA is recorded as 18% in the assay listed under Canis familiaris [4] and 28% in the assay filed under Canis familiaris [5].
As to `CN(C)S(=O)(=O)NCCNCC(O)COc1ccc(O)cc1.O=C(O)C(=O)O` (stereo not given), the Selectivity in the assay listed under Canis familiaris [1] came to 2.5. Besides, the median effective dose (ED50) with Canis familiaris [2] was found to be 0.069 µmol/kg; with Canis familiaris [3] it was 0.175 µmol/kg. Also, the ISA in the assay listed under Canis familiaris [4] and in the assay listed under Canis familiaris [5] was 80% in each case.
As for `CC(C)NCC(O)c1ccc(O)c(CO)c1` (stereo not given), the Selectivity in the assay filed under Canis familiaris [1] came to 0.04. The results for the ED50 in the assay on Canis familiaris [2] and in the assay with Canis familiaris [3] were 0.222 µmol/kg and 0.009 µmol/kg, respectively. In addition, the ISA in the assay listed under Canis familiaris [4] and in the assay listed under Canis familiaris [5] was 100% in each case.
In the case of `CC(C)NCC(O)c1ccc(O)cc1` (stereo not given) [DETERENOL], the Selectivity in the assay listed under Canis familiaris [1] came out at 7.7. Besides, the values for the ED50 in the assay with Canis familiaris [2] and with Canis familiaris [3] were 0.01 µmol/kg and 0.077 µmol/kg, respectively. Further, the ISA in the assay filed under Canis familiaris [4] is on record as 55%; in the assay listed under Canis familiaris [5], 88%.
The like results for `CC(C)NCC(O)c1ccc(O)c(O)c1` (stereo not given) [ISOPROTERENOL] were, in that order, 0.5, 0.0014 µmol/kg, 0.0008 µmol/kg, 100% and 100%.
In the case of `CC(C)NCC(O)c1cc(O)cc(O)c1` (stereo not given) [METAPROTERENOL], the Selectivity in the assay filed under Canis familiaris [1] was 1. Further, the median effective dose (ED50) in the assay on Canis familiaris [2] and in the assay on Canis familiaris [3] was 0.014 µmol/kg each time. Further, the ISA in the assay listed under Canis familiaris [4] is recorded as 100%; in the assay filed under Canis familiaris [5], 83%.
As to `CC(C)NCC(O)c1cccc(O)c1` (stereo not given) [METATEROL], the Selectivity in the assay filed under Canis familiaris [1] worked out at 1.9. For the same molecule, the ED50 in the assay with Canis familiaris [2] came out at 0.071 µmol/kg; with Canis familiaris [3], 0.138 µmol/kg. The ISA in the assay filed under Canis familiaris [4] and in the assay listed under Canis familiaris [5] was 100% in each case.
In the case of `O=C(NCCNCC(O)COc1ccc(O)cc1)N1CCOCC1` (stereo not given) [XAMOTEROL], the Selectivity in the assay filed under Canis familiaris [1] is recorded as over 250. Besides, the ED50 in the assay with Canis familiaris [2] is 0.012 µmol/kg; in the assay on Canis familiaris [3] it was over 3 µmol/kg. The figures for the ISA in the assay filed under Canis familiaris [4] and in the assay filed under Canis familiaris [5] were 0% and 50%, respectively.
